Reference: ChEMBL document CHEMBL1149320, “New class of corticotropin-releasing factor (CRF) antagonists: small peptides having high binding affinity for CRF receptor” (J Med Chem, 2004)
Bridge positions count the residues as written; N and C are the ends. Square brackets hold non-standard residues; d marks the D form. Peptide text beside a SMILES is read from it. ξ: configuration not given here. Cha = N[C@@H](CC1CCCCC1)C(=O)O; ξR = N=C(N)NCCCC(N)C(=O)O; Nle = CCCC[C@H](N)C(=O)O

Molecular target: T1, Corticotropin-releasing factor receptor 1 (Homo sapiens, UniProt P34998)
T1 sequence (P34998 whole entry): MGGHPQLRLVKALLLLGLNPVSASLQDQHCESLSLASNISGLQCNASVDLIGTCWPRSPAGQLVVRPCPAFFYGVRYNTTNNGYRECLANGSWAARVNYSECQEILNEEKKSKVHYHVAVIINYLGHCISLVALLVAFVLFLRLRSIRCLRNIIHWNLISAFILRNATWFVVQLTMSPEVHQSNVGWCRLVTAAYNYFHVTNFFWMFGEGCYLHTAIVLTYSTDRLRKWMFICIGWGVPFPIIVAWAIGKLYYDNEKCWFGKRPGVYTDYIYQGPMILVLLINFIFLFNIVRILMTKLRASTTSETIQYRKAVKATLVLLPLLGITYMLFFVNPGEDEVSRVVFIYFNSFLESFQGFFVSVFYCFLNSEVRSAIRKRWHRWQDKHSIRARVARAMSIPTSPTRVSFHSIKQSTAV
Test: Binding affinity at human CRF1 receptor (CRFR1) on HeLA cell membranes.
Format: cell-based
Procedure, shortened: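 Membranes from HeLa cells transfected with a plasmid encoding human CRFR1, precoupled to WGA scintillation proximity beads. Bead-bound radioactivity counted by scintillation. Ki reported; curves from three determinations, each in duplicate.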

Compound	Ki (hela) [nM]	Ki [nM]
CCCC[C@H](NC(=O)[C@H](CC(C)C)NC(=O)[C@H](CCCCN)NC(=O)[C@H](CCCNC(=N)N)NC(=O)[C@H](CC(C)C)NC(=O)[C@@H]1CCCCNC(=O)CC[C@H](NC(C)=O)C(=O)N[C@@H](C)C(=O)N[C@@H](CC(C)C)C(=O)N1)C(=O)N[C@@H](CCC(=O)O)C(=O)N[C@H](C(=O)N[C@H](C(N)=O)[C@@H](C)CC)[C@@H](C)CC (Ac-EALKLRKL[Nle]EII-NH2; lactam 1-4)	48.9	
CCCC[C@H](NC(=O)[C@H](CC(C)C)NC(=O)[C@H](CCCCN)NC(=O)[C@H](CCCN=C(N)N)NC(=O)[C@H](CC(=O)O)NC(=O)[C@@H]1CCCCNC(=O)CC[C@H](NC(C)=O)C(=O)N[C@@H](C)C(=O)N[C@@H](Cc2c[nH]cn2)C(=O)N1)C(=O)N[C@@H](CCC(=O)O)C(=O)N[C@H](C(=O)N[C@H](C(N)=O)[C@@H](C)CC)[C@@H](C)CC (Ac-EAHKDRKL[Nle]EII-NH2; lactam 1-4)		> 1000
CCCC[C@H](NC(=O)[C@H](CC(C)C)NC(=O)[C@H](CCCCN)NC(=O)[C@H](CCCN=C(N)N)NC(=O)[C@H](CC(N)=O)NC(=O)[C@@H]1CCCCNC(=O)CC[C@H](NC(C)=O)C(=O)N[C@@H](CC(=O)O)C(=O)N[C@@H](Cc2c[nH]cn2)C(=O)N1)C(=O)N[C@@H](CCC(=O)O)C(=O)N[C@H](C(=O)N[C@H](C(N)=O)[C@@H](C)CC)[C@@H](C)CC (Ac-EDHKNRKL[Nle]EII-NH2; lactam 1-4)		> 1000
CCCC[C@H](NC(=O)[C@H](CC(C)C)NC(=O)[C@H](CCCCN)NC(=O)[C@H](CCCN=C(N)N)NC(=O)[C@H](CC(C)C)NC(=O)[C@@H]1CCCCNC(=O)CC[C@H](NC(C)=O)C(=O)N[C@@H](C)C(=O)N[C@@H](Cc2c[nH]cn2)C(=O)N1)C(=O)N[C@@H](CCC(=O)O)C(=O)N[C@H](C(=O)N[C@H](C(N)=O)[C@@H](C)CC)[C@@H](C)CC (Ac-EAHKLRKL[Nle]EII-NH2; lactam 1-4)		> 1000
CCCC[C@H](NC(=O)[C@H](CC(C)C)NC(=O)[C@H](CCCCN)NC(=O)[C@H](CCCN=C(N)N)NC(=O)[C@H](CCC(N)=O)NC(=O)[C@@H]1CCCCNC(=O)CC[C@H](NC(C)=O)C(=O)N[C@@H](C)C(=O)N[C@@H](Cc2c[nH]cn2)C(=O)N1)C(=O)N[C@@H](CCC(=O)O)C(=O)N[C@H](C(=O)N[C@H](C(N)=O)[C@@H](C)CC)[C@@H](C)CC (Ac-EAHKQRKL[Nle]EII-NH2; lactam 1-4)		> 1000
CCCC[C@H](NC(=O)[C@H](CC(C)C)NC(=O)[C@H](CCCCN)NC(=O)C(CCCN=C(N)N)NC(=O)[C@H](CC(N)=O)NC(=O)[C@@H]1CCCCNC(=O)CC[C@H](NC(C)=O)C(=O)N[C@@H](C)C(=O)N[C@@H](CCCCN)C(=O)N1)C(=O)N[C@@H](CCC(=O)O)C(=O)N[C@H](C(=O)N[C@H](C(N)=O)[C@@H](C)CC)[C@@H](C)CC (some centres undefined) (Ac-EAKKN[ξR]KL[Nle]EII-NH2; lactam 1-4)	44.8	
CC[C@H](C)[C@H](NC(=O)[C@@H](NC(=O)[C@H](CC(=O)O)NC(=O)[C@H](CC1CCCCC1)NC(=O)[C@H](CC(C)C)NC(=O)[C@H](CCCCN)NC(=O)[C@H](CCCNC(=N)N)NC(=O)[C@H](CC(C)C)NC(=O)[C@@H]1CCCCNC(=O)CC[C@H](NC(C)=O)C(=O)N[C@H](C)C(=O)N[C@@H](CCC(=O)O)C(=O)N1)[C@@H](C)CC)C(N)=O	3.1	
CC[C@H](C)[C@H](NC(=O)[C@@H](NC(=O)[C@H](CC(=O)O)NC(=O)[C@H](CC1CCCCC1)NC(=O)[C@H](CC(C)C)NC(=O)[C@H](CCCCN)NC(=O)[C@H](CCCNC(=N)N)NC(=O)[C@H](CC(N)=O)NC(=O)[C@@H]1CCCCNC(=O)CC[C@H](NC(C)=O)C(=O)N[C@@H](C)C(=O)N[C@@H](CCC(=O)O)C(=O)N1)[C@@H](C)CC)C(N)=O (Ac-EAEKNRKL[Cha]DII-NH2; lactam 1-4)	5.5	
CCCC[C@H](NC(=O)[C@H](CC(C)C)NC(=O)[C@H](CCCCN)NC(=O)[C@H](CCCN=C(N)N)NC(=O)[C@H](CC(N)=O)NC(=O)[C@@H]1CCCCNC(=O)CC[C@H](NC(C)=O)C(=O)N[C@H](C)C(=O)N[C@@H](Cc2ccccc2)C(=O)N1)C(=O)N[C@@H](CCC(=O)O)C(=O)N[C@H](C(=O)N[C@H](C(N)=O)[C@@H](C)CC)[C@@H](C)CC	> 1000	
